ERAP1 HTS inh: ERAP1 (human) enzyme inhibition; Q9NZ08; recombinant ERAP1, Leu-AMC fluorescence, 60 min; inhibition, % at 10.7 µM; 340,000 tested, 0.15% active;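 active means mean replicate inhibition of at least 30%, or all replicates individually reaching that 30% level; inactive means mean below 30% and not every replicate reaching it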
E-sel inducer: induces E-selectin expression in human endothelial cells. P16581. HUVEC E-selectin immunofluorescence imaging; normalized: neutral wells 0, TNF-alpha wells 100. activation, % at 7.58 µM. 260,000 tested, 0.37% active;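 active means mean E-selectin-positive cell signal at least 10% of the positive control, reached in at least 60% of replicates, without over 20% cell loss; inconclusive means no rule given, readout overlaps actives, possibly toxicity-flagged; inactive means the rest, including those meeting only one limit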
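Test system – human umbilical vein endothelial cells (HUVEC), E-selectin induction · Input – 3,000 HUVEC seeded per well · Buffer or medium – EGM-2, gelatin · Compound dosing – single-point compound dose · Detection – immunofluorescence imaging · Measure – percent E-selectin-positive cells · Controls – TNF-alpha high, DMSO low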
DENV2 CPE rescue: inhibitors of DENV2 cytopathic effect. 350,000 tested, 1.7% active. CPE inhibition, % at 9.99 µM. DENV2-infected cells, cytopathic effect rescue, plate reader; in the data active means CPE inhibition above about 20%, passing the limit was not always enough; inconclusive means no clear call, values can overlap the other calls; tested in BHK-21 cells
FGF22 binding: binders of recombinant human FGF22 by thermal shift; Q9HCT0; SYPRO orange fluorescence; percent of sucrose octasulfate shift, DMSO zero; activity (Tm shift, normalised), % at 9.99 µM; 340,000 tested, 1.5% active;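 active means mean Tm shift, scaled 0 neutral to 100 positive control, at about 1.3% or above, every replicate too, limit read from the data; inconclusive means no clear call, values can overlap the other calls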
Target sequence (Q9HCT0 whole entry, looked up): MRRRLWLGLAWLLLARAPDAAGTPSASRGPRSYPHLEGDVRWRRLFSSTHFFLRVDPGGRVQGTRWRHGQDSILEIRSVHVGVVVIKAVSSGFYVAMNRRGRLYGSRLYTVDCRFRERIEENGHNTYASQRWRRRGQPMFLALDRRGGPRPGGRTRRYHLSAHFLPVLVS
CFTR F508del cor: CFTR F508del correction in bronchial cells; 350,000 tested, 0.36% active; activity (quench increase), % at 7.58 µM; CFBE cells, YFP halide quenching; stimulated with forskolin plus potentiator P3; % fluorescence drop versus neutral controls;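 active means mean added fluorescence quench of at least 8% versus neutral control, with both replicates also reaching 8%; inconclusive means only one of the mean or replicate conditions met; inactive means mean below 8% and not both replicates reaching 8%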;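 further: cells transiently co-express mutant CFTR-F508del with the halide-sensitive YFP; corrector assay measuring rescue of mutant channel to the surface after 24 h compound exposure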
Large screens that a line does not name were inactive; ! = not active in a repeat. Hits are enriched below; roughly 3.7% of the tested compounds scored in any of these assays.

C[C@H]1CN([C@@H](C)CO)C(=O)c2cc(NS(=O)(=O)c3ccccc3)ccc2O[C@H]1CN(C)C(=O)Nc1ccc(F)cc1	none
O=C(c1ccc(Br)cc1)c1cc([N+](=O)[O-])ccc1N1CCOCC1	CFTR F508del cor 12
C[C@@H]1CCCCO[C@@H](CN(C)Cc2ccc(Cl)c(Cl)c2)[C@H](C)CN([C@@H](C)CO)C(=O)c2cc(NC(=O)Nc3ccccc3)ccc2O1	DENV2 CPE rescue 32 (no result: E-sel inducer)
CC(C)C[C@@H](COc1ccccc1)N1CCN(CCc2ccccc2)CCC1=O	DENV2 CPE rescue 101
CCCN(C)C[C@@H]1OCCCC[C@H](C)Oc2ccc(NC(=O)CCC(F)(F)F)cc2C(=O)N([C@H](C)CO)C[C@@H]1C	none
CCC(=O)N(C)C[C@H]1Oc2ncc(Br)cc2C(=O)N([C@@H](C)CO)C[C@@H]1C	E-sel inducer 73
COc1ccc([Si](C)(C)[C@@H]2[C@@H](CCO)O[C@]3(C(=O)N(Cc4ccccc4)c4ccc(N5CCOC5=O)cc43)[C@H]2C)cc1	none (no result: E-sel inducer)
COc1cccc(C#Cc2cnc3c(c2)C(=O)N([C@H](C)CO)C[C@H](C)[C@@H](CN(C)C(=O)C2CCC2)O3)c1	none
O=C(CNCc1ccccc1)Nc1cccc(Cl)c1Cl	none
Cc1nnc(SCC2=C(C(=O)O)N3C(=O)C(NC(=O)Cn4nc(C(F)F)c(Cl)c4C)C3SC2)s1 (stereo unspecified)	FGF22 binding 43 (no result: E-sel inducer)
O=C(C1=C[C@H](C2CC2)C[C@H](OCCCCO)O1)N1CCCC1	none (no result: E-sel inducer)
N=C1/C(=C/c2cccn2CCOc2ccccc2)C(=O)N=C2SC=C(c3ccccc3)N12	CFTR F508del cor 13
C[C@H](O)C#Cc1cnc2c(c1)C(=O)N([C@@H](C)CO)C[C@@H](C)[C@H](CN(C)C(=O)c1ccccc1F)O2	none (no result: E-sel inducer)
C[C@H]1CN([C@@H](C)CO)C(=O)c2cc(NC(=O)c3ccncc3)ccc2O[C@@H]1CN(C)C(=O)Nc1ccc2c(c1)OCO2	none
COc1ccc(-c2ccc([C@H]3[C@@H](CO)N4CCCCN(C(=O)NC(C)C)C[C@H]34)cc2)cc1	DENV2 CPE rescue 31
Cc1cc(C)n(-c2cccc(C(=O)O)c2)n1	FGF22 binding 44 (no result: E-sel inducer)
CC(=O)Nc1ccc(SC(Sc2ccc(NC(C)=O)cc2)c2ccccc2)cc1	FGF22 binding 1.4
COc1ccc(NC(=O)Nc2ccc3c(c2)C(=O)N([C@H](C)CO)C[C@H](C)[C@@H](CN(C)C)OCCCC[C@@H](C)O3)cc1	DENV2 CPE rescue inconclusive
C[C@@H]1CCCCO[C@H](CN(C)Cc2ccc(Cl)c(Cl)c2)[C@@H](C)CN([C@H](C)CO)C(=O)c2cc(NS(=O)(=O)c3cccs3)ccc2O1	FGF22 binding 1.2
CCc1ccc2c(c1)C(=O)c1ccccc1C2=O	FGF22 binding 43.0 (no result: E-sel inducer)
c1ccc(CNc2nc(-c3ccccc3)nc3ccccc23)cc1	none (no result: E-sel inducer)
C[C@@H]1CN([C@@H](C)CO)C(=O)c2cc(NS(=O)(=O)c3ccc(F)cc3)ccc2O[C@@H](C)CCCCO[C@H]1CN(C)Cc1ccncc1	none
C[C@H]1CN([C@@H](C)CO)C(=O)c2cc(C#CC3CC3)cnc2O[C@H]1CN(C)C	none
COc1ccccc1N1CCN(C(=O)CCN2C(=O)c3cccc4cccc(c34)C2=O)CC1	FGF22 binding 45 (no result: E-sel inducer)
CC(C)NC(=O)N(C)C[C@H]1Oc2ncc(C#CC3CCCC3)cc2C(=O)N([C@H](C)CO)C[C@@H]1C	none
Cc1ccc(S(=O)(=O)N[C@@H](CO)C(=O)N[C@@H](Cc2ccc(O)cc2)C(=O)O)cc1	none
C/C(N)=C(/C#N)C(=O)CSc1cc(C)c2ccccc2n1	FGF22 binding 43 (no result: E-sel inducer)
C[C@@H](NC(=O)C[C@@H]1C=C[C@H](NC(=O)C2CCC2)[C@@H](CO)O1)c1ccccc1	DENV2 CPE rescue 24
CCCCOC(=O)C1CN(c2ccccc2)N=C1C(C)=O (stereo unspecified)	DENV2 CPE rescue inconclusive, FGF22 binding 43
Cc1cccc(N(Cc2cc(=O)[nH]c3ccccc23)C(=O)CCl)c1	none (no result: E-sel inducer)
O=S(=O)(NCC[C@@H]1CC[C@@H](NS(=O)(=O)c2cccc(F)c2)[C@H](CO)O1)c1cccc(F)c1	DENV2 CPE rescue inconclusive
COc1ccccc1NC(=O)N1C[C@H]2[C@@H](c3ccccc31)[C@@H](CO)N2C(C)=O	none
O=C(c1ccc(F)cc1)N1CC(=O)N2[C@@H](CO)[C@H](c3ccc(-c4ccccc4F)cc3)[C@@H]2C1	none (no result: FGF22 binding)
COC(=O)C[C@H]1C[C@H]2c3cc(NS(=O)(=O)c4ccc(F)cc4)ccc3O[C@H]2[C@H](CO)O1	none
Cc1ccc(-n2c(SCC(=O)N3CCOCC3)nnc2-c2cccnc2)cc1	none (no result: E-sel inducer)
Cc1ccc(S(=O)(=O)Nc2cccc3c2O[C@@H](CN(C)S(=O)(=O)c2ccccc2)[C@@H](C)CN([C@@H](C)CO)C3=O)cc1	none
Fc1ccc(C(CNC(=S)NC2CCCCC2)N2CCOCC2)cc1 (stereo unspecified)	FGF22 binding 43 (no result: E-sel inducer, DENV2 CPE rescue)
COc1ccc(CNC(=O)Nc2nc(C(N)Cc3ccc(Cl)cc3)cs2)cc1 (stereo unspecified)	DENV2 CPE rescue inconclusive
CCOC(=O)C1=C(C)N(CCCC(=O)O)C(=O)NC1c1ccc([N+](=O)[O-])cc1 (stereo unspecified)	DENV2 CPE rescue 102
CC(C)CC#Cc1ccc2c(c1)O[C@H](CN(C)C(=O)c1ccccn1)[C@H](C)CN([C@@H](C)CO)S2(=O)=O	none
O=C(N[C@H]1CC[C@@H](CCNC(=O)C2CCOCC2)O[C@@H]1CO)c1ccncc1	none
C[C@@H]1CN([C@H](C)CO)C(=O)c2cc(NC(=O)CCN3CCOCC3)ccc2O[C@@H]1CN(C)Cc1ccncc1	E-sel inducer 36
COCCOC(=O)N1C(=O)[C@@]2(c3cc(C#Cc4ccc(OC)cc4)ccc31)[C@H](c1ccc(O)cc1)N1[C@H](c3ccccc3)[C@H](c3ccccc3)OC(=O)[C@H]1[C@@H]2C(=O)N1CCCCCCC1	none (no result: ERAP1 HTS inh, E-sel inducer, DENV2 CPE rescue, FGF22 binding)
O=C1ON=C(c2ccc(Cl)c([N+](=O)[O-])c2)/C1=C/c1cccc([N+](=O)[O-])c1O	ERAP1 HTS inh 98.6 (no result: E-sel inducer)
O=C(Nc1ccc2c(c1)[C@H]1C[C@@H](CC(=O)N3CCCCC3)O[C@@H](CO)[C@H]1O2)C1CCC1	DENV2 CPE rescue 25.9
O=C(c1cccc(Oc2ccc([N+](=O)[O-])cc2)c1)N1CCOCC1	DENV2 CPE rescue 97
CN(C)CC(=O)Nc1ccc2c(c1)[C@@H]1C[C@@H](CC(=O)NCc3ccccn3)O[C@H](CO)[C@@H]1O2	none
C[C@H](NC(=O)[C@H]1[C@H](CO)[C@H]2Cn3c(cccc3=O)[C@H]2N1C(=O)C1CC1)c1ccccc1	none
Cc1cc(CN2CCCC(CO)(Cc3cccc(Cl)c3)C2)n[nH]1 (stereo unspecified)	FGF22 binding 44 (no result: E-sel inducer)
COc1ccc(-c2ccc(C3[C@H]4CNC[C@@H]3N4C(=O)Nc3ccc4c(c3)OCO4)cc2)cc1 (stereo partly specified)	DENV2 CPE rescue 24.6! (no result: FGF22 binding)
Cc1ccc(C)c(NC(=O)c2cc[n+](C)cc2)c1	ERAP1 HTS inh 87 (no result: E-sel inducer)
CC(=O)N1CCN(C(=O)c2cccc(S(=O)(=O)N3c4ccccc4CC3C)c2)CC1 (stereo unspecified)	none
S=C(Nc1ccc(Nc2ccccc2)cc1)N1CCN(c2ncccn2)CC1	FGF22 binding 43
CCC(=O)N(C)C[C@H]1Oc2cc(-c3ccncc3)ccc2S(=O)(=O)N([C@H](C)CO)C[C@@H]1C	none
O=C1C=CC(O)C2(CO)OC12 (stereo unspecified)	DENV2 CPE rescue 25.2
